In paper PMC3823230 (Journal of Cellular and Molecular Medicine, 2012):
Structures can show the parent of a compound that is named as a salt. Where two headings read alike, the source gives them in different places.

Columns and labels:
[1] = system: antibiotic-resistant strain (A–E) of P. aeruginosa; assay: MIC against antibiotic-resistant strains; assay type: cell-based, Pseudomonas aeruginosa; details: for MIC: Pseudomonas aeruginosa; for Resistance/sensitivity class, strain A / MIC, P. aeruginosa strain A: antibiotic-resistant strain A; for Resistance/sensitivity class, strain B / MIC, P. aeruginosa strain B: antibiotic-resistant strain B; for Resistance/sensitivity class, strain C / MIC, P. aeruginosa strain C: antibiotic-resistant strain C; for Resistance/sensitivity class, strain D / MIC, P. aeruginosa strain D: antibiotic-resistant strain D; for Resistance/sensitivity class, strain E / MIC, P. aeruginosa strain E: antibiotic-resistant strain E
[2] = system: db/db mice wounds with methicillin-resistant S. aureus; assay: Diabetic mouse infectious; assay type: in vivo
Summary of the method: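 Male C57BL/6 db/db mice, n = 6–8 per group, backs depilated 3 days before surgery. Under anaesthesia, 15 mm dorsal punch biopsy wounds received 100 μl MRSA (1 × 10^4 cfu/ml) topically, with or without peptide (100 μg/ml) or saline, under semi-permeable polyurethane dressing. Dosing and photographic wound-area measurement on days 0, 2, 4, 7, 9, 11, 14, 16. Means ± S.E.M.; ANOVA with Fisher's PLSD.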

[3] = system: C57BL/6 db/db mice, punch biopsy wounds; assay: Diabetic mouse wound-healing model; assay type: in vivo; details: topical 100 μg/ml
[4] = system: NIBS minipigs, full-thickness excisional wounds; assay: Porcine wound-healing model; assay type: in vivo, pig; details: anti-vWF staining; in comparison to control group; N = 6
Summary of the method: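 Three male NIBS minipigs (32.0–33.5 kg) premedicated with ketamine 500 mg/body under isoflurane 2–4%. Four 25 mm, 10 mm-deep full-thickness excisional wounds per side abdomen, 30 mm apart. Peptide 100 μg/ml or saline (200 μl/site) applied on days 0, 2, 4, 6, 8, 10 under polyurethane dressing. Day-12 frozen sections were acetone-fixed (−20°C, 15 min), and capillary EC immunostained with anti-vWF (1:200).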

[5] = read-out: MIC, P. aeruginosa strain A
[6] = read-out: MIC, P. aeruginosa strain B
[7] = read-out: MIC, P. aeruginosa strain C
[8] = read-out: MIC, P. aeruginosa strain D
[9] = read-out: MIC, P. aeruginosa strain E

Compound: C[C@H]1[C@H](NC(=O)/C(=N\OC(C)(C)C(=O)O)c2csc(N)n2)C(=O)N1S(=O)(=O)O [AZT, aztreonam]
- MIC [1, 5]: < 8 µg/mL
- MIC [1, 6]: > 16 µg/mL
- MIC [1, 7]: < 8 µg/mL
- MIC [1, 8]: < 8 µg/mL
- MIC [1, 9]: > 16 µg/mL
- Resistance/sensitivity class, strain A [1]: S
- Resistance/sensitivity class, strain B [1]: R
- Resistance/sensitivity class, strain C [1]: S
- Resistance/sensitivity class, strain D [1]: S
- Resistance/sensitivity class, strain E [1]: R

Compound: CC(C)(O/N=C(\C(=O)N[C@@H]1C(=O)N2C(C(=O)[O-])=C(C[n+]3ccccc3)CS[C@H]12)c1csc(N)n1)C(=O)O [CAZ, ceftazidime hydrate]
- MIC [1, 5]: < 8 µg/mL
- MIC [1, 6]: < 8 µg/mL
- MIC [1, 7]: < 8 µg/mL
- MIC [1, 8]: < 8 µg/mL
- MIC [1, 9]: > 32 µg/mL
- Resistance/sensitivity class, strain A [1]: S
- Resistance/sensitivity class, strain B [1]: S
- Resistance/sensitivity class, strain C [1]: S
- Resistance/sensitivity class, strain D [1]: S
- Resistance/sensitivity class, strain E [1]: R

Compound: CO/N=C(\C(=O)N[C@@H]1C(=O)N2C(C(=O)O)=C(C[N+]3(C)CCCC3)CS[C@H]12)c1csc(N)n1.Cl.O.[Cl-] [CFPM, cefepime hidrochloride hydrate]
- MIC, P. aeruginosa strain A [1]: < 8 µg/mL
- MIC, P. aeruginosa strain B [1]: < 8 µg/mL
- MIC, P. aeruginosa strain C [1]: < 8 µg/mL
- MIC, P. aeruginosa strain D [1]: < 8 µg/mL
- MIC, P. aeruginosa strain E [1]: > 16 µg/mL

Compound: O=C(O)c1cn(C2CC2)c2cc(N3CCNCC3)c(F)cc2c1=O [CPFX, Ciprofloxacin hydrochloride]
- MIC [1, 5]: < 1 µg/mL
- MIC [1, 6]: < 1 µg/mL
- MIC [1, 7]: < 1 µg/mL
- MIC [1, 8]: < 1 µg/mL
- MIC [1, 9]: > 2 µg/mL

Compound: CCN1CCN(C(=O)N[C@@H](C(=O)N[C@@H]2C(=O)N3C(C(=O)O)=C(CSc4nnnn4C)CS[C@H]23)c2ccc(O)cc2)C(=O)C1=O [CPZ, cefoperazone sodium]
- MIC [1, 5]: < 16 µg/mL
- MIC [1, 6]: 32 µg/mL
- MIC [1, 7]: < 16 µg/mL
- MIC [1, 8]: < 16 µg/mL
- MIC [1, 9]: > 32 µg/mL
- Resistance/sensitivity class, strain A [1]: S
- Resistance/sensitivity class, strain C [1]: S
- Resistance/sensitivity class, strain D [1]: S
- Resistance/sensitivity class, strain E [1]: R

Compound: C[C@@H]1O[C@@H]1P(=O)(O)O [FOM, fosfomycin sodium]
- MIC [1, 5]: > 16 µg/mL
- MIC [1, 6]: > 16 µg/mL
- MIC [1, 7]: > 16 µg/mL
- MIC [1, 8]: > 16 µg/mL
- MIC [1, 9]: > 16 µg/mL
- Resistance/sensitivity class, strain A [1]: R
- Resistance/sensitivity class, strain B [1]: R
- Resistance/sensitivity class, strain C [1]: R
- Resistance/sensitivity class, strain D [1]: R
- Resistance/sensitivity class, strain E [1]: R

Compound: C[C@H]1COc2c(N3CCN(C)CC3)c(F)cc3c(=O)c(C(=O)O)cn1c23 [LVFX, levofloxacin hydrate]
- MIC [1, 5]: < 2 µg/mL
- MIC [1, 6]: < 2 µg/mL
- MIC [1, 7]: < 2 µg/mL
- MIC [1, 8]: 4 µg/mL
- MIC [1, 9]: > 4 µg/mL
- Resistance/sensitivity class, strain A [1]: S
- Resistance/sensitivity class, strain B [1]: S
- Resistance/sensitivity class, strain C [1]: S
- Resistance/sensitivity class, strain D [1]: S
- Resistance/sensitivity class, strain E [1]: R

Compound: NC[C@H]1O[C@H](O[C@H]2[C@H](O)[C@@H](O[C@H]3O[C@H](CO)[C@@H](O)[C@H](N)[C@H]3O)[C@H](N)C[C@@H]2N)[C@H](N)C[C@@H]1O [TOB, tobramycin]
- MIC [1, 5]: > 8 µg/mL
- MIC [1, 6]: < 4 µg/mL
- MIC [1, 7]: > 8 µg/mL
- MIC [1, 8]: < 4 µg/mL
- MIC [1, 9]: < 4 µg/mL
- Resistance/sensitivity class, strain A [1]: R
- Resistance/sensitivity class, strain B [1]: S
- Resistance/sensitivity class, strain C [1]: R
- Resistance/sensitivity class, strain D [1]: S
- Resistance/sensitivity class, strain E [1]: S

Compound: Gentamicin sulfate [GM]
- MIC, P. aeruginosa strain A [1]: > 8 µg/mL
- Resistance/sensitivity class, strain A [1]: R
- MIC, P. aeruginosa strain B [1]: < 4 µg/mL
- Resistance/sensitivity class, strain B [1]: S
- MIC, P. aeruginosa strain C [1]: > 8 µg/mL
- Resistance/sensitivity class, strain C [1]: R
- MIC, P. aeruginosa strain D [1]: < 4 µg/mL
- Resistance/sensitivity class, strain D [1]: S
- MIC, P. aeruginosa strain E [1]: 8 µg/mL

Compound: LL37: well-known antimicrobial peptide with angiogenic effects
- Yellow pus on MRSA-infected wounds ([2]; MRSA 1 x 10^4 cfu/ml, co-treatment 100 μg/ml): attenuated the increase of yellow pus
- Infectious wound size ([2]; MRSA, 100 μg/ml, days 11, 14 and 16 after treatment): significantly decreased wound size
- Blood flow around the wound (LDI), diabetic mouse ([3]; 3 days after operation, compared with control group): significantly increased the blood flow
- Spontaneous S. aureus infection of wounds during experiment ([3]; db/db mice): none of the mice
- Wound size, diabetic mouse ([3]; db/db mice, day 14, versus control): significantly decreased wound size
- Microcapillary density, porcine wound [4]: significantly increased
